Source: PMC8039535 (Molecular Therapy. Nucleic Acids, 2021)

Legend:
[1] = Steroid pharmacokinetics after i.v. or s.c. administration; type: in vivo, CD1 mice; conditions: CD1, mouse, plasma, iv
Procedure, shortened: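 CD1 mice (n = 4) received steroid i.v. or s.c. intrascapularly. Parent steroid was given in 0.6% ethanol in PBS; ester prodrugs were given within hFGF21 mRNA MC3 LNPs. Serial saphenous blood was drawn, with a terminal sample at 24 h. Parent steroid in plasma was quantified by UPLC–triple quadrupole MS.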

[2] = tested on: hFGF21 protein; type: in vivo; conditions: prodrug incorporated into the MC3 LNP, s.c., 0.3 mg/kg mRNA, CD1 mice
Procedure, shortened: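 CD1 mice (n = 5) under light isoflurane received hFGF21 mRNA in MC3 LNPs (0.3 mg/kg mRNA) s.c. intrascapularly at 5 mL/kg. LNPs were with or without steroid ester prodrug at a prodrug steroid/mRNA weight ratio of 1:1. Saphenous blood was taken at 2, 5, 8 and 24 h. Plasma (3,000 × g, 10 min, 4°C) hFGF21 was measured by multiplex Luminex. AUC2–24 h was reported as a geometric mean.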

Row | SMILES | clearance [1] | half-life ([1]; Half-life in plasma, i.v. administration, CD1 mice) | Fold increase of hFGF21 AUC2–24 h versus MC3 LNP without steroid [2]
1 | CCCC1O[C@@H]2C[C@H]3[C@@H]4CCC5=CC(=O)C=C[C@]5(C)[C@H]4[C@@H](O)C[C@]3(C)[C@]2(C(=O)CO)O1 (stereo partly drawn) [Budesonide parent, budesonide] | 121 mL/min/kg | ~40 min | 
2 | CCCCCCCCCCCCCC(=O)OCC(=O)[C@@]12O[C@H](CCC)O[C@@H]1C[C@H]1[C@@H]3C[C@H](F)C4=CC(=O)CC[C@]4(C)[C@@]3(F)[C@@H](O)C[C@@]12C [Rofleponide-C14] |  |  | 3.8 fold
